Values joined by “and” are separate entries in the source; they are usually repeats but may differ in a detail not shown here. Equal entries are not always repeated. Where two headings read alike, the source gives them in different places. Marks after values point to notes of the source that are not given here.
Key:
[1] = test system: Haemonchus contortus exsheathed third-stage larvae (xL3s); experiment: Whole-organism xL3 motility assay; type: cell-based; conditions: for IC50: Haemonchus contortus
[2] = test system: Haemonchus contortus fourth-stage larvae (L4s); experiment: L4 motility assay; type: cell-based
[3] = test system: mammary epithelial cell line (MCF10A); experiment: cells; type: cell-based; conditions: for IC50 / inhibition at 100 µM: Homo sapiens, MCF-10A; for IC50: 48 h, read-out: MCF10A cells IC50; for inhibition at 100 µM: read-out: MCF10A cells % inhibition at 100 μM; for Selectivity index (SI) H. contortus L4 (72 h) / Selectivity index (SI) H. contortus L4 development (7 days) / Selectivity index (SI) H. contortus xL3 (72 h): highest value of IC50 range; for selectivity index (SI) for parasitic larvae of H. contortus, range: range over xL3, L4 motility and L4 development
[4] = test system: adult female and male Brugia malayi; conditions: ref Storey et al., 2014, cited from earlier work
[5] = test system: microfilariae of Brugia malayi; conditions: read-out: motility IC50, B. malayi microfilariae; ref Storey et al., 2014; cited from earlier work
[6] = test system: microfilariae of Dirofilaria immitis; conditions: read-out: motility IC50, D. immitis microfilariae; cited from earlier work
[7] = test system: adult female and male Brugia malayi; experiment: Adult motility assay; type: cell-based; conditions: for IC50: Brugia malayi
[8] = test system: microfilariae of Brugia malayi; experiment: Microfilariae motility assay; type: cell-based; conditions: 72 h, read-out: motility IC50, B. malayi microfilariae
How it was run: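 Individual gravid B. malayi females in RPMI-1640 with gentamycin (10 μg/ml) and amphotericin B (2.5 μg/ml). Two-fold test-compound dilutions from 100 to 0.97 μM in duplicate; RPMI* with 1% DMSO as negative control. Incubated at 37 °C, 5% CO2. At 72 h, about 100 released microfilariae moved to 96-well plates and filmed for 30 s on the Worminator. Run three times; IC50 from a four-parameter variable-slope fit.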

[9] = test system: microfilariae of Dirofilaria immitis; experiment: microbe, parasite or virus in culture; type: cell-based; conditions: for IC50: Dirofilaria immitis, read-out: motility IC50, D. immitis microfilariae
adult A. ceylanicum = experiment: Adult hookworm in vitro assay; type: cell-based, Ancylostoma ceylanicum; conditions: for killing of adult A. ceylanicum: 50 μM, 72 h
How it was run: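 Adult worms taken from small intestines of hamsters orally infected with 150 A. ceylanicum L3s three weeks earlier. Three worms per well, 2 wells per compound, in HBSS with 10% foetal calf serum, amphotericin B (25 μg/ml), penicillin (100 U/ml) and streptomycin (100 μg/ml). Test compound at 50 μM; levamisole (50 μM) as positive control. Held 72 h at 37 °C, 5% CO2, then condition assessed microscopically.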

T. muris L1s = experiment: Whipworm L1 in vitro assay; type: cell-based, Trichuris muris
How it was run: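 Forty T. muris L1s per well in 100 μl RPMI-1640 with amphotericin B (12.5 μg/ml), penicillin (500 U/ml) and streptomycin (500 μg/ml). Test compound at 100 μM in duplicate; levamisole (100 μM) as positive control. Held 24 h at 37 °C, 5% CO2. Total L1s counted, then larvae stimulated with 100 μl hot water and motile L1s counted.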

[10] = 24 h, read-out: xL3 motility IC50
[11] = 48 h, read-out: xL3 motility IC50
[12] = 72 h, read-out: xL3 motility IC50
[13] = 24 h, read-out: L4 motility IC50
[14] = 48 h, read-out: L4 motility IC50
[15] = 72 h, read-out: L4 motility IC50
[16] = IC50 MCF10A / IC50 nematode, estimated IC50 range

C[C@](C#N)(COc1cc(C#N)ccc1C(F)(F)F)NC(=O)c1ccc(SC(F)(F)F)cc1 [Monepantel, monepantel]
IC50 [1, 10]: 0.48 ± 0.23 µM | IC50 [1, 11]: 0.26 ± 0.15 µM | IC50 [1, 12]: 0.16 ± 0.08 µM | IC50 [2, 13]: 0.76 ± 0.29 µM | IC50 [2, 14]: 0.34 ± 0.18 µM | IC50 [2, 15]: 0.37 ± 0.32 µM | IC50 [3]: 24.9 ± 11.8 µM | inhibition at 100 µM [3]: 0.1 ± 0.05% | Selectivity index (SI) H. contortus L4 (72 h) ([3]; IC50 MCF10A / IC50 nematode): 67.4 | Selectivity index (SI) H. contortus L4 development (7 days) ([3]; IC50 MCF10A / IC50 nematode): 332.4 | selectivity index (SI) for parasitic larvae of H. contortus, range [3]: 67–332

CO/N=C1\C[C@]2(C[C@@H]3C[C@@H](C/C=C(\C)C[C@@H](C)/C=C/C=C4\CO[C@@H]5[C@H](O)C(C)=C[C@@H](C(=O)O3)[C@]45O)O2)O[C@H](/C(C)=C/C(C)C)[C@H]1C [Moxidectin, moxidectin]
IC50 [1, 10]: 0.19 ± 0.03 µM | IC50 [1, 11]: 0.97 ± 0.84 µM | IC50 [1, 12]: 0.08 ± 0.04 µM | IC50 [2, 13]: 0.07 ± 0.04 µM | IC50 [2, 14]: 0.05 ± 0.02 µM | IC50 [2, 15]: 0.02 ± 0.01 µM | IC50 [3]: < 6 µM | inhibition at 100 µM [3]: 0.05 ± 0.01% | Selectivity index (SI) H. contortus L4 (72 h) ([3]; IC50 MCF10A / IC50 nematode): 300 | Selectivity index (SI) H. contortus L4 development (7 days) ([3]; IC50 MCF10A / IC50 nematode): 1.7 | Selectivity index (SI) H. contortus xL3 (72 h) ([3]; IC50 MCF10A / IC50 nematode): 75 | selectivity index (SI) for parasitic larvae of H. contortus, range [3]: 2 to 300 | comparison value for motility of adult B. malayi ([4]; 24 h): 1.3 µM | comparison value for motility of adult B. malayi ([4]; 48 h): 2.9 µM | IC50 [5]: ~6 µM | IC50 [6]: 9.3 µM

O=C(Nc1ccc(Cl)cc1)N1CCCC1c1nc(-c2ccccc2)no1 (stereo not shown) [SN00797439, N-(4-chlorophenyl)-2-(3-phenyl-1,2,4-oxadiazol-5-yl)-1-pyrrolidinecarboxamide]
xL3 phenotype ([1]; 20 μM): “coiled” xL3 phenotype | reduction of xL3 motility ([1]; 20 μM, 72 h, primary and confirmatory screens): ≥ 70% | IC50 [1, 10]: 3.46 ± 0.82 µM | IC50 [1, 11]: 10.1 ± 2.06 µM | IC50 [1, 12]: 5.93 ± 1.38 µM | IC50 ([1]; read-out: xL3 IC50 (abstract summary)): 3.46 to 5.93 µM | IC50 [2, 13]: 6.25 to 12.5 µM | IC50 [2, 14]: 0.78 to 1.5 µM | IC50 [2, 15]: 0.31 to 0.78 µM | IC50 ([2]; read-out: L4 motility IC50 (abstract summary)): 0.31 to 12.5 µM | concentration at which movement of female and male adults ceased ([7]; 24 h): 100 µM | concentration at which movement of female and male adults ceased ([7]; 48 h): 50 µM | IC50 ([7]; 24 h, read-out: motility IC50, B. malayi adult female): 25 to 50 µM | IC50 ([7]; 24 h, read-out: motility IC50, B. malayi adult male): 25 to 50 µM | IC50 [8]: ~3 µM | concentration giving complete inhibition of microfilariae motility [9]: 100 µM | IC50 ([9]; 24 h): ~50 µM | IC50 ([9]; 48 h): ~50 µM | kill of adults of A. ceylanicum (abstract) (adult A. ceylanicum): > 90% | killing of adult A. ceylanicum (adult A. ceylanicum): killed | T. muris L1s dead (T. muris L1s; 100 μM, 24 h): > 90% and 90.1% | IC50 (T. muris L1s; Trichuris muris, read-out: IC50 on first-stage larvae of T. muris (abstract)): 3 to 50 µM | Selectivity index (SI) D. immitis mff (48 h) [3]: 2 ^b | IC50 [3]: 50 to 100 µM | inhibition at 100 µM [3]: 6.2 ± 0.66% | Selectivity index (SI) B. malayi adult females [3, 16]: 2 ^b | Selectivity index (SI) B. malayi adult males [3, 16]: 2 ^b | Selectivity index (SI) H. contortus L4 (72 h) ([3]; IC50 MCF10A / IC50 nematode): 128.2 ^b | Selectivity index (SI) H. contortus L4 development (7 days) ([3]; IC50 MCF10A / IC50 nematode): 9.1 | Selectivity index (SI) H. contortus xL3 (72 h) ([3]; IC50 MCF10A / IC50 nematode): 16.9 | selectivity index (SI) for parasitic larvae of H. contortus, range [3]: 9–128

c1ccc([C@H]2CN3CCSC3=N2)cc1 [levamisole, reference compound]
killing of adult A. ceylanicum (adult A. ceylanicum): killed | killing of T. muris L1s (T. muris L1s; 100 μM, 24 h): killed

ivermectin
IC50 [6]: 43 µM
